Test results reported in ChEMBL document CHEMBL4316642, “Discovery of 1,4-Naphthoquinones as a New Class of Antiproliferative Agents Targeting GPR55” (ACS Med Chem Lett, 2019).
Active and inactive are the calls of the source. No cut-off for these calls is given here.

What was measured:
Format in all cases: cell-based
[1] = Cytotoxicity in human PBMC assessed as cell viability at 100 uM incubated for 24 to 48 hrs hrs by trypan blue dye exclusion assay; settings: PBMC (peripheral blood mononuclear cells), read-out: Activity
Procedure, shortened: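 Peripheral blood mononuclear cells exposed at 100 μM for 24 or 48 h; viability scored by trypan blue dye exclusion, reported as percent viable cells.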

[2] = tested on: MCF-10A; assay: Cytotoxicity in human MCF10A cells assessed as reduction in cell viability incubated for 24 hrs by MTT assay
Procedure, shortened: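 EC50 from MTT viability after 24 h exposure; values in micromolar, mean of triplicate (n = 3) determinations. MCF10A described as […]; MDA-MB-231 noted as GPR55-overexpressing.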

[3] = target: G-protein coupled receptor 55 (Homo sapiens) (UniProt Q9Y2T6); assay: Inverse agonist activity at GPR55 in human MDA-MB-231 cells assessed as reduction in cell viability at 5 uM treated 30 mins after 10 uM GPR55 selective antagonist CID16020046 treatment followed by incubation for 24 hrs by MTT assay
Procedure, shortened: (§1)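 Cells pretreated with GPR55 antagonist CID16020046 for 30 min before test compound addition; proliferation compared against DMSO-treated cells.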

[4] = target: G-protein coupled receptor 55 (Homo sapiens) (UniProt Q9Y2T6); assay: Inverse agonist activity at GPR55 in human MCF7 cells assessed as reduction in cell viability at 5 uM treated 30 mins after 10 uM GPR55 selective antagonist CID16020046 treatment followed by incubation for 24 hrs by MTT assay; procedure, shortened: as §1
[5] = target: G-protein coupled receptor 55 (Homo sapiens) (UniProt Q9Y2T6); assay: Inverse agonist activity at GPR55 in human MDA-MB-468 cells assessed as reduction in cell viability at 5 uM treated 30 mins after 10 uM GPR55 selective antagonist CID16020046 treatment followed by incubation for 24 hrs by MTT assay; procedure, shortened: as §1
[6] = target: G-protein coupled receptor 55 (Homo sapiens) (UniProt Q9Y2T6); assay: Inverse agonist activity at GPR55 in human MDA-MB-468 cells assessed as reduction in cell viability at 5 uM incubated for 24 hrs by MTT assay
[7] = target: G-protein coupled receptor 55 (Homo sapiens) (UniProt Q9Y2T6); assay: Inverse agonist activity at GPR55 in human MDA-MB-231 cells assessed as reduction in cell viability at 5 uM incubated for 24 hrs by MTT assay
[8] = target: G-protein coupled receptor 55 (Homo sapiens) (UniProt Q9Y2T6); assay: Inverse agonist activity at GPR55 in human MCF7 cells assessed as reduction in cell viability at 5 uM incubated for 24 hrs by MTT assay
[9] = target: G-protein coupled receptor 55 (Homo sapiens) (UniProt Q9Y2T6); assay: Inverse agonist activity at GPR55 in human T47D cells assessed as reduction in cell viability at 5 uM treated 30 mins after 10 uM GPR55 selective antagonist CID16020046 treatment followed by incubation for 24 hrs by MTT assay
[10] = target: G-protein coupled receptor 55 (Homo sapiens) (UniProt Q9Y2T6); assay: Inverse agonist activity at GPR55 in human T47D cells assessed as reduction in cell viability at 5 uM incubated for 24 hrs by MTT assay

Sequence of G-protein coupled receptor 55 (Homo sapiens) (Q9Y2T6 whole entry): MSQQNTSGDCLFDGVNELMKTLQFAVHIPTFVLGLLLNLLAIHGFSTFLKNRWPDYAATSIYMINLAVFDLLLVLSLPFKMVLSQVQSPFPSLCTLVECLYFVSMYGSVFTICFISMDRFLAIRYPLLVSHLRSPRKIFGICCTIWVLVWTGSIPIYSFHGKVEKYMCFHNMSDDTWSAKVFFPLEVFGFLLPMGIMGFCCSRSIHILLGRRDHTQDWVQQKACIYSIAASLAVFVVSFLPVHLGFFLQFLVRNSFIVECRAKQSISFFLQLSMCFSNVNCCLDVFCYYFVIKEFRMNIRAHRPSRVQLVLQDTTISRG

Structure (SMILES)	viability at 100 µM [1] [%]	EC50 [2] [µM]	Activity [3]	Activity [4]	Activity [5]	Activity [6]	Activity [7]	Activity [8]	Activity [9]	Activity [10]
O=C1C(Cl)=C(N2CCCCC2)C(=O)c2c(O)ccc(O)c21	65	2.5								
O=C1C(Cl)=C(N2CCOCC2)C(=O)c2c(O)ccc(O)c21	70	3.7	inactive	inactive	inactive	Active	Active	Active	inactive	inactive
